Experimental data taken from ChEMBL document CHEMBL1124617, “Approaches to isozyme-specific inhibitors. 16. A novel methyl-C5' covalent adduct of L-ethionine and beta,gamma-imido-ATP as a potent multisubstrate inhibitor of rat methionine adenosyltransferases” (J Med Chem, 1989).

How the values were obtained:
Type in all cases: protein assay
[1] = target: T1, S-adenosylmethionine synthetase (MAT 1 and MAT 2) (Rattus norvegicus, UniProt P13444+P18298); experiment: Compound was tested for inhibition constant with kidney form of M-2 variants of Rat methionine adenosyltransferase when ATP was the variable substrate
In short: (§1)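 Rat M-2 (normal tissue) isozyme. With methionine as the variable substrate, MgATP was fixed at 2 mM. With MgATP as the variable substrate, methionine was fixed at 60 µM. The MgATP KM was 0.14 mM. Ki values come from kinetic analysis of inhibition against each substrate.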

[2] = target: T1, S-adenosylmethionine synthetase (MAT 1 and MAT 2); experiment: Compound was tested for inhibition constant with kidney form of M-T variants of Rat methionine adenosyltransferase when ATP was the variable substrate
[3] = target: T1, S-adenosylmethionine synthetase (MAT 1 and MAT 2); experiment: Compound was tested for inhibition constant with kidney form of M-2 variants of Rat methionine adenosyltransferase when Methionine was the variable substrate; in short: as §1
[4] = target: T1, S-adenosylmethionine synthetase (MAT 1 and MAT 2); experiment: Compound was tested for inhibition constant with kidney form of M-T variants of Rat methionine adenosyltransferase when Methionine was the variable substrate

Row | Ki [1] | Ki [2] | Ki [3] | Ki [4] | SMILES
1 | 130 nM | 210 nM | 650 nM | 670 nM | Nc1ncnc2c1ncn2[C@@H]1O[C@H]([C@H](CSCCC(N)C(=O)O)OP(=O)(O)OP(=O)(O)NP(=O)(O)O)[C@@H](O)[C@H]1O (some centres not stated)
2 | 110 nM | 160 nM | 2100 nM | 1100 nM | Nc1ncnc2c1ncn2[C@@H]1O[C@H]([C@@H](CCSCCC(N)C(=O)O)OP(=O)(O)OP(=O)(O)NP(=O)(O)O)[C@@H](O)[C@H]1O (some centres not stated)
3 | 270 nM | 410 nM | 5400 nM | 2700 nM | Nc1ncnc2c1ncn2[C@@H]1O[C@H]([C@H](CCSCCC(N)C(=O)O)OP(=O)(O)OP(=O)(O)NP(=O)(O)O)[C@@H](O)[C@H]1O (some centres not stated)
